# Experimental data reported in ChEMBL document CHEMBL4706499, “PTG-0861: A novel HDAC6-selective inhibitor as a therapeutic strategy in acute myeloid leukaemia” (Eur J Med Chem, 2020).
# Experiments:
# MV4-11 [1] = test: Induction of apoptosis in human MV4-11 cells assessed as viable cells at 0.25 microM measured after 18 hrs by Annexin V/Propidium iodide stain based Flow cytometry assay (reference value: 53.27%); assay type: functional; settings: read-out: Activity
# MV4-11 [2] = test: Induction of apoptosis in human MV4-11 cells assessed as viable cells at 0.5 microM measured after 18 hrs by Annexin V/Propidium iodide stain based Flow cytometry assay (reference value: 53.27%); assay type: functional; settings: read-out: Activity
# [3] = Half life in mouse hepatocytes measured after 120 mins by LC/MS/MS method; assay type: ADME, cell-based, Hepatocyte
# [4] = Apparent permeability across apical to basolateral side in human Caco2 cells measured after 2 hrs by LC-MS/MS method; assay type: ADME, cell-based; settings: Caco-2
# Summary of the method: (§1)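 Bidirectional Caco-2 permeability was measured as Papp in the apical-to-basolateral and basolateral-to-apical directions. The efflux ratio was calculated from the two directional Papp values.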
# MV4-11 [5] = test: Induction of apoptosis in human MV4-11 cells assessed as late apoptotic cells at 1 microM measured after 18 hrs by Annexin V/Propidium iodide stain based Flow cytometry assay (reference value: 4.91%); assay type: functional
# MV4-11 [6] = test: Induction of apoptosis in human MV4-11 cells assessed as viable cells at 2 microM measured after 18 hrs by Annexin V/Propidium iodide stain based Flow cytometry assay (reference value: 53.27%); assay type: functional; settings: read-out: Activity
# Histone deacetylase 9 = Histone deacetylase 9 (Homo sapiens, UniProt Q9UKV0); test: Inhibition of recombinant full length human HDAC9 expressed in SF9 baculovirus using FAM- labelled acetylated peptide as substrate measured by Electrophoretic mobility shift assay
# Histone deacetylase 4 = Histone deacetylase 4 (Homo sapiens, UniProt P56524); test: Inhibition of recombinant full length human HDAC4 expressed in SF9 baculovirus using FAM- labelled acetylated peptide as substrate measured by Electrophoretic mobility shift assay
# Histone deacetylase 6 = target: T1, Histone deacetylase 6 (Danio rerio, UniProt F8W4B7); test: Inhibition of N-terminal 6 His-SUMO tagged Zebrafish HDAC6 CD2 domain expressed in Escherichia coli BL21(DE3) RILP pretreated for 10 mins before FITC-M344 addition and measured after 10 mins by fluorescence polarization competition assay
# T1 sequence (F8W4B7 whole entry): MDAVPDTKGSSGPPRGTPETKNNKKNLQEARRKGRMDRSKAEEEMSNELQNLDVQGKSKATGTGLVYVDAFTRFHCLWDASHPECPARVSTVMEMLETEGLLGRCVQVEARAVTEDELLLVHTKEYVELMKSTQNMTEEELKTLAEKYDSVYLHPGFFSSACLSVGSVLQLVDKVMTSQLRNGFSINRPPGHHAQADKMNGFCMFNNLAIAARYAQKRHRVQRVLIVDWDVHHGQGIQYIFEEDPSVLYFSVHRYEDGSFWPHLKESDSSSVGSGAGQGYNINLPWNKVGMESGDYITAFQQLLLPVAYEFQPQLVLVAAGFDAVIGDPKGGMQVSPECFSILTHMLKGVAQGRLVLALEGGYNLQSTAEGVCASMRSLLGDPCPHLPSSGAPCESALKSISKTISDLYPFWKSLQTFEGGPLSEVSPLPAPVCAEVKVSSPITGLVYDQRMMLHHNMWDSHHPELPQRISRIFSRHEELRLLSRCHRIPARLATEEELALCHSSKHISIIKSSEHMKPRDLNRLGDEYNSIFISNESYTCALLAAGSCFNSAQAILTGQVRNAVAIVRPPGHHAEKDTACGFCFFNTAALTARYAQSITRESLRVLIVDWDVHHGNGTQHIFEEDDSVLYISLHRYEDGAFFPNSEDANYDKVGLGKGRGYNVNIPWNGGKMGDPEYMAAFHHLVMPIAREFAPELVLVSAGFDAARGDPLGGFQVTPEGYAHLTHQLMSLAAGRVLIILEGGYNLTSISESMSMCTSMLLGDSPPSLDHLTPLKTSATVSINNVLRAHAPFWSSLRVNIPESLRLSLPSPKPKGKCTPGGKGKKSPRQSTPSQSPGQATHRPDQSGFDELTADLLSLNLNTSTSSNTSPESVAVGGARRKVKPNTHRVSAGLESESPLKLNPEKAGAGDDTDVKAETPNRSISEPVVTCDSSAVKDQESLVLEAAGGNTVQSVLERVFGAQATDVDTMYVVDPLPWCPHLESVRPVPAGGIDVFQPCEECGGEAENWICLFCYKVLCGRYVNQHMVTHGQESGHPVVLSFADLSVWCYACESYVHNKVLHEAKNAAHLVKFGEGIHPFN
# [7] = Intrinsic clearance in mouse hepatocytes assessed per 10^6 cells measured after 120 mins by LC/MS/MS method; assay type: ADME, cell-based, Hepatocyte; settings: read-out: CLH
# [8] = AUC (infinity) in CD1 mouse at 20 mg/kg, ip measured after 24 hrs by LC/MS/MS method; assay type: ADME, organism-based; design: route intraperitoneal, dose 20 mg/kg, time 24 hrs; settings: in vivo
# Fibroblast = test: Cytotoxicity against pooled human fibroblasts measured after 72 hrs by spectrophotometer method; assay type: cell-based
# MV4-11 [9] = test: Induction of apoptosis in human MV4-11 cells assessed as late apoptotic cells at 0.25 microM measured after 18 hrs by Annexin V/Propidium iodide stain based Flow cytometry assay (reference value: 4.91%); assay type: functional
# MV4-11 [10] = test: Induction of apoptosis in human MV4-11 cells assessed as late apoptotic cells at 4 microM measured after 18 hrs by Annexin V/Propidium iodide stain based Flow cytometry assay (reference value: 4.91%); assay type: functional
# MV4-11 [11] = test: Induction of apoptosis in human MV4-11 cells assessed as viable cells at 4 microM measured after 18 hrs by Annexin V/Propidium iodide stain based Flow cytometry assay (reference value: 53.27%); assay type: functional; settings: read-out: Activity
# [12] = Selectivity ratio of IC50 for full length recombinant human HDAC3 to IC50 for full length recombinant human HDAC6
# [13] = Glutathione reactivity at pH 7.4 assessed as compound remaining measured after 120 mins by LC-MS/MS method; assay type: physicochemical; settings: glutathione solution, read-out: Stabilty
# MV4-11 [14] = test: Cytotoxicity against human MV4-11 cells measured after 72 hrs by spectrophotometer method; assay type: functional, cell-based; settings: MV4-11, 72 h
# [15] = Glutathione reactivity at pH 7.4 assessed as compound remaining measured after 30 mins by LC-MS/MS method; assay type: physicochemical; settings: glutathione solution, read-out: Stabilty
# [16] = Apparent permeability across basolateral to apical side in human Caco2 cells measured after 2 hrs by LC-MS/MS method; assay type: ADME, cell-based; settings: Caco-2; summary of the method: as §1
# [17] = Cmax in CD1 mouse at 20 mg/kg, ip measured after 24 hrs by LC/MS/MS method; assay type: ADME, organism-based; design: route intraperitoneal, dose 20 mg/kg, time 24 hrs; settings: in vivo
# MV4-11 [18] = test: Induction of apoptosis in human MV4-11 cells assessed as late apoptotic cells at 0.5 microM measured after 18 hrs by Annexin V/Propidium iodide stain based Flow cytometry assay (reference value: 4.91%); assay type: functional
# Sequence of Histone deacetylase 9 (Q9UKV0 whole entry): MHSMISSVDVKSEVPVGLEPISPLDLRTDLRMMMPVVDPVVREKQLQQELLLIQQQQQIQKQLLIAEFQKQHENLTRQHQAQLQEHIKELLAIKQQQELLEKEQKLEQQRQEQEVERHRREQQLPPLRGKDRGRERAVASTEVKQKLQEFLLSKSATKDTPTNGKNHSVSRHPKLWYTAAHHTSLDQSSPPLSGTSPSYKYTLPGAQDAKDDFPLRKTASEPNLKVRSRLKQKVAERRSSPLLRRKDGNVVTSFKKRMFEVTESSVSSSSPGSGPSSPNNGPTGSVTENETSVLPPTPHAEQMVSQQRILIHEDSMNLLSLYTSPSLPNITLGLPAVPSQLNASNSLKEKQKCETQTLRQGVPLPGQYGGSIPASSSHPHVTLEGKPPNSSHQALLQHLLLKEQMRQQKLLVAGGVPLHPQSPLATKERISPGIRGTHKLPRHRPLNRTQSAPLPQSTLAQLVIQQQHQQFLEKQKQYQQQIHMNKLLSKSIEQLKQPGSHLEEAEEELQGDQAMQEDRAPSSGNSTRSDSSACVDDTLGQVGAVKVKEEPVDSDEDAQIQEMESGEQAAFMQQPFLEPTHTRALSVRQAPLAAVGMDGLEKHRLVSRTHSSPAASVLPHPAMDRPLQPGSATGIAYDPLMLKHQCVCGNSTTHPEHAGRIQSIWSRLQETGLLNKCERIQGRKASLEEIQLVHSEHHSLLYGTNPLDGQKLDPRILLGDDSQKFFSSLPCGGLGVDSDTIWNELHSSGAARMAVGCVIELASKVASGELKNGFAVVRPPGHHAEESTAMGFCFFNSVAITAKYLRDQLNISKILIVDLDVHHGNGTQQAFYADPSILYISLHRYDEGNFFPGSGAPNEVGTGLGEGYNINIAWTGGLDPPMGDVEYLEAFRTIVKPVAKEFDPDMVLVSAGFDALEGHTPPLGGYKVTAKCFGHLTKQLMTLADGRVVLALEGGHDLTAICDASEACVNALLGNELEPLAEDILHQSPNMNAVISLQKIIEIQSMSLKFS
# Sequence of Histone deacetylase 4 (P56524 whole entry, the tested form may be a part): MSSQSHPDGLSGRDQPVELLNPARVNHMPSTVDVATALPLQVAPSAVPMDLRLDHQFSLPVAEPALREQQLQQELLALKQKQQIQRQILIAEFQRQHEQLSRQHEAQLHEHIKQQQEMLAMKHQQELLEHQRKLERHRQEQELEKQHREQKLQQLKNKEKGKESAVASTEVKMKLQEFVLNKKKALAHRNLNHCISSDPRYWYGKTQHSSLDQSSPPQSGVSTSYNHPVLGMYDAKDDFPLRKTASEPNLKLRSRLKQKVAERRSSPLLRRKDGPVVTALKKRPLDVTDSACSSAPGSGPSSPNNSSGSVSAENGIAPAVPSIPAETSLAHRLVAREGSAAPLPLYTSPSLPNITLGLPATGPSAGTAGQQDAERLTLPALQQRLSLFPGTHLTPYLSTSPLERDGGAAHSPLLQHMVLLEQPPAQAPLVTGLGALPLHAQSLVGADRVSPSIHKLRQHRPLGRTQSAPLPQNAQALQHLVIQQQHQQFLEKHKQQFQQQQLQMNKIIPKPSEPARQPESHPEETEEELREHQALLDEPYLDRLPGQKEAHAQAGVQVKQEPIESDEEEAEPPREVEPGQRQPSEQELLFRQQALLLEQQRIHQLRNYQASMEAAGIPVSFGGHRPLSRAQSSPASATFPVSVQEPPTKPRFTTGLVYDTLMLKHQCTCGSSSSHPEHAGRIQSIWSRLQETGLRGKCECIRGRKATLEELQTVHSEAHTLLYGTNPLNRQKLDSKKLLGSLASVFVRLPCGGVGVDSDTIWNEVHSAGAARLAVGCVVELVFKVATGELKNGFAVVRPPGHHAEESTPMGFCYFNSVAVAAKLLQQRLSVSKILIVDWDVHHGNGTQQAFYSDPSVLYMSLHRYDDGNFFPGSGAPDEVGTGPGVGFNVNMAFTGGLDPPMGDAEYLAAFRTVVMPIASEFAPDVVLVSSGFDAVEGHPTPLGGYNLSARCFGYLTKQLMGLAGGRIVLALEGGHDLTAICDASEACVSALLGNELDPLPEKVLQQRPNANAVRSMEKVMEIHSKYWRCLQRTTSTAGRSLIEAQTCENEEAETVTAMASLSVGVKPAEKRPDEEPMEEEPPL
smiles,measurement,setting,value
O=C(NO)c1ccc(CNC(=O)c2c(F)c(F)c(F)c(F)c2F)cc1,viability at 0.25 µM,MV4-11 [1],52.3%
same,viability at 0.5 µM,MV4-11 [2],47.3%
same,half-life,[3],50.9 min
same,Papp A→B at 2 h,[4],1.33 ×10⁻⁶ cm/s
same,Activity,MV4-11 [5],11.15%
same,viability at 2 µM,MV4-11 [6],20.2%
same,IC50,Histone deacetylase 9,> 1 µM
same,IC50,Histone deacetylase 4,> 1 µM
same,IC50,Histone deacetylase 6,0.074 µM
same,hepatocyte CLint,[7],27.3 µL/min/1e6 cells
same,AUC(0-inf),[8],219 ng·h/mL
same,IC50,Fibroblast,14.6 µM
same,Activity,MV4-11 [9],5.13%
same,Activity,MV4-11 [10],41%
same,viability at 4 µM,MV4-11 [11],17.9%
same,Ratio IC50,[12],36.3
same,remaining at 2 h,[13],97.1%
same,IC50,MV4-11 [14],1.85 µM
same,remaining at 0.5 h,[15],96.4%
same,Papp B→A at 2 h,[16],0.94 ×10⁻⁶ cm/s
same,Cmax,[17],526 ng/mL
same,Activity,MV4-11 [18],7.46%
